Data published in ChEMBL document CHEMBL3632466, “Cembranoids from the Gum Resin of Boswellia carterii as Potential Antiulcerative Colitis Agents” (J Nat Prod, 2015).
One block for each compound: values may come before it. Activity calls are given as the source filed them. The rule behind the calls is not given here.

Key:
[1] = target: T1, X-box-binding protein 1 (Rattus norvegicus) (UniProt Q9R1S4); experiment: Transactivation of XBP1 in rat IEC-6 cells at 10 uM after 48 hrs by dual luciferase reporter gene assay relative to con2; format: cell-based
T1 sequence (whole entry): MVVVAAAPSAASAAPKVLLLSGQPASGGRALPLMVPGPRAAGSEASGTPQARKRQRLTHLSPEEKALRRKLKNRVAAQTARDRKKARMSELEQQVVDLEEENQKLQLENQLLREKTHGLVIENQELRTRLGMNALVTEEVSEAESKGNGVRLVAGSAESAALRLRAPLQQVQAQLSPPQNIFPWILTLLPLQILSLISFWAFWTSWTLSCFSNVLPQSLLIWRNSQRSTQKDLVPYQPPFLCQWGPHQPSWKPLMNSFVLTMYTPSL
Summary of the method: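 XBP 1 transcriptional activation measured by dual luciferase reporter detection. Con 2 is the pGL3-basic vector control, and activation is expressed as a fold ratio against it. Con 1 serves as background contrast, and 8-oxodihydrocoptisine is the positive control. Compounds are tested at 10 μM.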

[2] = Cytotoxicity against rat IEC-6 cells assessed as cell survival at 10 uM after 72 hrs by MTT assay relative to control; format: cell-based; settings: read-out: Survival

SMILES: C/C1=C\C[C@]2(C(C)C)CC[C@@](C)(O2)[C@@H]2CC[C@@](C)(O2)[C@@H](O)CC1=O (relative stereo)
Activity [1]: Active
viability at 72 h, 10 µM [2]: 87%

SMILES: C/C1=C\CC[C@@]2(C)O[C@@H]2C[C@]2(C(C)C)CC[C@@](C)(O2)[C@H](O)CC1
Activity [1]: Active
viability at 72 h, 10 µM [2]: 87%

SMILES: C/C1=C\[C@@H](O)C[C@@]2(C)O[C@@H]2C[C@]2(C(C)C)CC[C@@](C)(O2)[C@H](O)CC1=O
fold change (FC) [1]: 2.5
viability at 72 h, 10 µM [2]: 87%

SMILES: C/C1=C\CC[C@]2(C)O[C@H]2C[C@]2(C(C)C)CC[C@@](C)(O2)[C@H](O)CC1=O (relative stereo)
Activity [1]: Active
viability at 72 h, 10 µM [2]: 87%

SMILES: C/C1=C\[C@@H](O)C[C@@]2(C)O[C@@H]2C[C@]2(C(C)C)CC[C@@](C)(O2)[C@H](O)CC1
Activity [1]: Active
viability at 72 h, 10 µM [2]: 87%

SMILES: C/C1=C/C[C@@H](O)[C@@]2(C)CC[C@@](C(C)C)(C[C@@H](O)[C@]3(C)CC[C@H]1O3)O2
fold change (FC) [1]: 1.5
viability at 72 h, 10 µM [2]: 87%

SMILES: C/C1=C\CC[C@@]2(C)O[C@@H]2C[C@]2(C(C)C)CC[C@@](C)(O2)[C@H](O)CC1=O (relative stereo)
fold change (FC) [1]: 1.5
viability at 72 h, 10 µM [2]: 87%

SMILES: CC(C)[C@@]12CC[C@@](C)(O1)[C@@H]1CC[C@@](C)(O1)[C@@H](O)C[C@@H]1O[C@@]1(C)[C@H](O)C2
Activity [1]: Active
viability at 72 h, 10 µM [2]: 87%

SMILES: CC(C)[C@@]12CC[C@@](C)(O1)[C@H](O)CC/C(C=O)=C/CC[C@@]1(C)O[C@@H]1C2
fold change (FC) [1]: 1.6
viability at 72 h, 10 µM [2]: 87%

fold change (FC) [1]: 2.2
SMILES: O=c1c2c3c(ccc2cc2n1CCc1cc4c(cc1-2)OCO4)OCO3
